Measured values published in the array DNA melting data of Ke et al. (doi:10.1101/2024.01.08.574731).

Assays:
[1] = folding enthalpy; higher = less favourable; fluorescence melt of hairpins on a sequencing array, two-state fit; details: sodium 0.088 M
Summary of the method: (§1)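 Two-state fits, bootstrapped, provided melting temperature and folding enthalpy from Cy3 fluorescence normalised to pre-quench Cy3 and to control constructs. Library hairpins with annealed Cy3 and quencher oligos were imaged on a sequenced MiSeq flow cell in 50 mM Na-HEPES pH 8.0, 25 mM NaCl, at 2.5 °C intervals up to 60 °C. Four replicates were combined with inverse-variance weighting. A 9.35 °C upward shift was applied to fitted temperatures to match UV melts.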

[2] = melting temperature; fluorescence melt of hairpins on a sequencing array, two-state fit, raised by 9.35 °C to match UV melts; details: sodium 0.088 M
Summary of the method: as §1

Row | Sequence | folding enthalpy [1] | Tm [2]
1 | GGGAAGGGAAACCTTCTC (.(((((....))))).) | -23.8 kcal/mol | 46.6 °C
2 | GGGAAGGGAAACTTTCCC (((((.(....).))))) | -26 kcal/mol | 45.5 °C
3 | GGGAAGTCGAAAGACCCC (((..(((....)))))) | -22.7 kcal/mol | 44.8 °C
4 | GGGAATACGAAAGTACCC (((..(((....)))))) | -23 kcal/mol | 33.9 °C
5 | GGGAATCCGAAAGGACCC (((..(((....)))))) | -18.1 kcal/mol | 38.1 °C
6 | GGGAATGGAAACATTCCC (((((((....))))))) | -54.2 kcal/mol | 62 °C
7 | GGGAATGGAAACGTTCCC (((((.(....).))))) | -38 kcal/mol | 50.6 °C
8 | GGGACACCGAAAGGTCCC (((..(((....)))))) | -27.7 kcal/mol | 51.4 °C
9 | GGGACCCGAAAGGGACCC (((.(((....))).))) | -31.1 kcal/mol | 67 °C
10 | GGGACCGAAAGGTACCC ((((((....))).))) | -18.9 kcal/mol | 64.1 °C
11 | GGGACCGAAAGGTGACCC ((((((....)))..))) | -17.6 kcal/mol | 45.6 °C
12 | GGGACCGAAAGGTTTCCC ((((((....)))..))) | -18.6 kcal/mol | 42.5 °C
13 | GGGACCGGAAACGATCCC ((((.((....)).)))) | -45.8 kcal/mol | 50.8 °C
14 | GGGACGGCGAAAGCCCCC (((..(((....)))))) | -14.8 kcal/mol | 42.3 °C
15 | GGGACGGGAAACCACCCC (((..((....))..))) | -18.4 kcal/mol | 32.1 °C
16 | GGGACTCGAAAGAGCCCC (((.(((....))).))) | -34.6 kcal/mol | 57.1 °C
17 | GGGACTGGAAACAGCCCC (((.(((....))).))) | -35.3 kcal/mol | 51.9 °C
18 | GGGACTTCGAAAGAACCC (((..(((....)))))) | -5.69 kcal/mol | 29.8 °C
19 | GGGAGACGAAAGTCACCC (((.(((....))).))) | -31.5 kcal/mol | 58.2 °C
20 | GGGAGACGAAAGTCCCC (((.(((....)))))) | -35.5 kcal/mol | 56.4 °C
21 | GGGAGCCGAAAGGCCCC (((.(((....)))))) | -20.1 kcal/mol | 69 °C
22 | GGGAGCCGAAAGGCCCCC (((.(((....))).))) | -21.3 kcal/mol | 65.9 °C
23 | GGGAGCGAAAGCTATCCC ((((((....)))..))) | -16.6 kcal/mol | 48 °C

Row | Sequence | folding enthalpy [1] | Tm [2]
24 | GGGAGCGAAAGCTTACCC ((((((....)))..))) | -16.9 kcal/mol | 42.5 °C
25 | GGGAGCGAAAGCTTCCC ((((((....))).))) | -20.5 kcal/mol | 61.7 °C
26 | GGGAGCGAAAGCTTTCCC ((((((....)))..))) | -16.3 kcal/mol | 40.4 °C
27 | GGGAGCGCGAAAGCGCCC (((..(((....)))))) | -10.1 kcal/mol | 58.6 °C
28 | GGGAGCGGAAACACTCCC (((((.(....).))))) | -37.7 kcal/mol | 50.8 °C
29 | GGGAGCGGAAACGCTTCC ((.((((....)))).)) | -33.7 kcal/mol | 61.4 °C
30 | GGGAGGCGAAAGCCCCCC (((.(((....))).))) | -17.2 kcal/mol | 64.8 °C
31 | GGGAGTGGAAACACTTCC ((.((((....)))).)) | -36.2 kcal/mol | 50.5 °C
32 | GGGATACCGAAAGGTCCC (((..(((....)))))) | -17.4 kcal/mol | 45.2 °C
33 | GGGATATCGAAAGATCCC (((..(((....)))))) | -27.9 kcal/mol | 43.4 °C
34 | GGGATCCGAAAGGACCCC (((.(((....))).))) | -35.2 kcal/mol | 59.1 °C
35 | GGGATCGAAAGATAGCCC ((((((....)))..))) | -17.3 kcal/mol | 32.4 °C
36 | GGGATCGAAAGATTCCC ((((((....))).))) | -25 kcal/mol | 51 °C
37 | GGGATCGGAAACGATTCC ((.((((....)))).)) | -40.7 kcal/mol | 53.5 °C
38 | GGGATCGGAAACGGTTCC ((.(.((....)).).)) | -35.7 kcal/mol | 40.9 °C
39 | GGGATGCCGAAAGGCCCC (((..(((....)))))) | -15.6 kcal/mol | 46.6 °C
40 | GGGATGCGAAAGCACCCC (((.(((....))).))) | -27.7 kcal/mol | 61.4 °C
41 | GGGATTCGAAAGAAACCC (((.(((....))).))) | -48.4 kcal/mol | 50.6 °C
42 | GGGATTGGAAACAATCTC (.(((((....))))).) | -28.3 kcal/mol | 45.3 °C
43 | GGGATTGGAAACAGTTCC ((.(.((....)).).)) | -16.6 kcal/mol | 34.3 °C
44 | GGGATTGGAAACGATCTC (.(((.(....).))).) | -15.3 kcal/mol | 31.4 °C
45 | GGGCAAACGAAAGTTCCC (((..(((....)))))) | -19.5 kcal/mol | 35.6 °C
46 | GGGCAACGAAAGTTTCCC (((.(((....))).))) | -32.1 kcal/mol | 47.4 °C

Row | Sequence | folding enthalpy [1] | Tm [2]
47 | GGGCACCGAAAGGTCCC (((.(((....)))))) | -34 kcal/mol | 54.5 °C
48 | GGGCACGAAAGTGCGCCC ((((((....)))..))) | -11.8 kcal/mol | 54.9 °C
49 | GGGCACGAAAGTGGACCC ((((((....)))..))) | -17.9 kcal/mol | 53.6 °C
50 | GGGCACGGAAACGCACCC (((..((....))..))) | -20.2 kcal/mol | 35.6 °C
51 | GGGCACGGAAACGTACCC (((.(((....))).))) | -40.1 kcal/mol | 51.4 °C
52 | GGGCACGGAAACGTGCTC (.(((((....))))).) | -14.6 kcal/mol | 63.2 °C
53 | GGGCACGGAAACGTGTCC ((.((((....)))).)) | -40.8 kcal/mol | 63.4 °C
54 | GGGCAGAAATGCCC (((((....))))) | -24 kcal/mol | 65.2 °C
55 | GGGCAGCGAAAGCTCCCC (((.(((....))).))) | -18.3 kcal/mol | 56.3 °C
56 | GGGCAGCGAAAGCTTCCC (((.(((....))).))) | -38.7 kcal/mol | 55.8 °C
57 | GGGCAGGGAAACCCGCCC ((((.((....)).)))) | -38.2 kcal/mol | 60 °C
58 | GGGCAGGGAAACCTACCC (((.(((....))).))) | -29.2 kcal/mol | 45.5 °C
59 | GGGCATCCGAAAGGACCC (((..(((....)))))) | -18.3 kcal/mol | 38.6 °C
60 | GGGCATCGAAAGATACCC (((.(((....))).))) | -31.6 kcal/mol | 49.5 °C
61 | GGGCATGCGAAAGCACCC (((..(((....)))))) | -18.6 kcal/mol | 42.3 °C
62 | GGGCATGGAAACATACCC (((.(((....))).))) | -31.8 kcal/mol | 44.1 °C
63 | GGGCATGGAAACGTGCCC (((((.(....).))))) | -50.3 kcal/mol | 60 °C
64 | GGGCCACGAAAGTGCCC (((.(((....)))))) | -21.9 kcal/mol | 61.6 °C
65 | GGGCCCACGAAAGTGCCC (((..(((....)))))) | -18.8 kcal/mol | 50.4 °C
66 | GGGCCCGAAAGGGAGCCC ((((((....)))..))) | -23.8 kcal/mol | 62.3 °C
67 | GGGCCCGGAAACGGACCC (((.(((....))).))) | -39.3 kcal/mol | 58.8 °C
68 | GGGCCGCGAAAGCGTCCC (((.(((....))).))) | -20.4 kcal/mol | 65.8 °C
69 | GGGCCGGGAAACCGACCC (((.(((....))).))) | -43.9 kcal/mol | 57.5 °C

Row | Sequence | folding enthalpy [1] | Tm [2]
70 | GGGCCGGGAAACCGGTCC ((.((((....)))).)) | -38.3 kcal/mol | 68.8 °C
71 | GGGCCTACGAAAGTACCC (((..(((....)))))) | -9.06 kcal/mol | 34.7 °C
72 | GGGCCTCGAAAGAGCCC (((.(((....)))))) | -37.9 kcal/mol | 62.3 °C
73 | GGGCCTCGAAAGAGCCCC (((.(((....))).))) | -15.7 kcal/mol | 57.2 °C
74 | GGGCCTGGAAACAAGCCC ((((.((....)).)))) | -33.3 kcal/mol | 47.4 °C
75 | GGGCGACGAAAGTCTCCC (((.(((....))).))) | -43.2 kcal/mol | 53.6 °C
76 | GGGCGAGCGAAAGCTCCC (((..(((....)))))) | -13.1 kcal/mol | 50.5 °C
77 | GGGCGAGGAAACCCGCCC (((((.(....).))))) | -34.7 kcal/mol | 64.5 °C
78 | GGGCGATCGAAAGATCCC (((..(((....)))))) | -17.1 kcal/mol | 48.6 °C
79 | GGGCGCCGAAAGGCCCCC (((.(((....))).))) | -14 kcal/mol | 65.5 °C
80 | GGGCGCCGAAAGGCTCCC (((.(((....))).))) | -25.7 kcal/mol | 60.7 °C
81 | GGGCGCGAAAGCGTACCC ((((((....)))..))) | -13.1 kcal/mol | 56.3 °C
82 | GGGCGCGAAAGCGTTCCC ((((((....)))..))) | -13.7 kcal/mol | 52.3 °C
83 | GGGCGGCGAAAGCCCCCC (((.(((....))).))) | -16.6 kcal/mol | 63.9 °C
84 | GGGCGGGGAAACCCACCC (((.(((....))).))) | -40.7 kcal/mol | 54.6 °C
85 | GGGCGGGGAAACTCGCCC (((((.(....).))))) | -41.3 kcal/mol | 67.4 °C
86 | GGGCGTGCGAAAGCACCC (((..(((....)))))) | -13 kcal/mol | 54.4 °C
87 | GGGCGTGGAAACACGTCC ((.((((....)))).)) | -36.1 kcal/mol | 62.1 °C
88 | GGGCGTGGAAACGCGCCC (((((.(....).))))) | -22.5 kcal/mol | 68.3 °C
89 | GGGCTAGGAAACTAGTCC ((.((((....)))).)) | -37.6 kcal/mol | 52.4 °C
90 | GGGCTAGGAAACTGGCCC ((((.((....)).)))) | -41.4 kcal/mol | 58.2 °C
91 | GGGCTCGAAAGAGAACCC ((((((....)))..))) | -19.5 kcal/mol | 45.2 °C
